Screening data: PubChem, several laboratories
RanGTP-Impb inh = inhibitors of RanGTP-importin-beta interaction, primary screen, biochemical, FRET, CFP-Ran, YFP-importin-beta, homogeneous. cell-free CFP-Ran/YFP-importin-beta FRET ratio. inhibition, % (concentration not given with the values). actives 1.1% (n = 300,000). AID 2216;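 active = more than half of the replicate wells show a fall in the fluorescence ratio signal beyond about 16%, limit read from the data, passing the limit was not always enough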;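 note: 0% = DMSO wells and 100% = Ran loaded with GDP instead of GTP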
VIM-2 inh = blocks Pseudomonas aeruginosa VIM-2 metallo-beta-lactamase; actives 0.89% (n = 290,000); AID 1527; purified VIM-2, nitrocefin hydrolysis, epi-absorbance fluorescence; inhibition, % at 5.6 µM;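 active = inhibition above the mean of all tested compounds plus 3 SD, cutoff set per screening run, cut at about 7.5% in these data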;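 note: red hydrolysis product quenches plate fluorescence so inhibitors raise well fluorescence; 0% = enzyme with DMSO and 100% = DMSO without enzyme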
Runt-CBFb FRET = inhibitors of human RUNX1 Runt domain binding to CBFb | actives 0.46% (n = 220,000) | Cerulean-Runt/Venus-CBFb FRET ratio 530/480, 1 h | Q01196+Q13951 | inhibition, % at 20 µM;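 active = inhibition over about 50% at 20 µM in the single-dose screen, limit read from the data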;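 note: 0% = DMSO wells and 100% = excess unlabeled CBFb competitor control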
Target sequence (Q01196 whole entry, looked up, the tested form may be a part): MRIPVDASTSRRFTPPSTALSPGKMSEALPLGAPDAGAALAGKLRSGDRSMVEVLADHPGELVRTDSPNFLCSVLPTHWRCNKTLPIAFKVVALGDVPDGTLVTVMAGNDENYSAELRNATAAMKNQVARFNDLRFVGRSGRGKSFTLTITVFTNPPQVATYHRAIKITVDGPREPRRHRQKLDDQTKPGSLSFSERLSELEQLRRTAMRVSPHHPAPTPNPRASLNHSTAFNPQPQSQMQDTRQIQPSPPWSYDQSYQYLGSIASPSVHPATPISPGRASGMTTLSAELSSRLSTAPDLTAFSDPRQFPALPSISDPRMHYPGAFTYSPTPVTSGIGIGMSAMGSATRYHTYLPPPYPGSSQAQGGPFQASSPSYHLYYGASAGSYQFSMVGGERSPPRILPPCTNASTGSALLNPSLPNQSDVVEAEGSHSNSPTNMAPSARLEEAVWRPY
Target sequence (Q13951 whole entry, looked up, the tested form may be a part): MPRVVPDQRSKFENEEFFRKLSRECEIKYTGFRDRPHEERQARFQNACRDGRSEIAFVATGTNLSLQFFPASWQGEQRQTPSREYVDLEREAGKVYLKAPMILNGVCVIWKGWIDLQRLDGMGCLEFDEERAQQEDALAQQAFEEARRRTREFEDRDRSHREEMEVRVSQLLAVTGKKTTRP
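test system = Cerulean-tagged RUNX1 Runt domain (FRET donor) fusion protein | reagent = Venus-CBFb binding partner, 100 nM | incubation = protein complex preformed 1 h, compound exposure 1 h, room temperature, dark | detection = FRET fluorescence | read-out basis = loss of energy transfer signal | controls = 5 µM unlabeled CBFb as full-inhibition high control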
IMP-1 inhibitor = inhibitors of Pseudomonas aeruginosa IMP-1 metallo-beta-lactamase | purified IMP-1, nitrocefin hydrolysis, epi-absorbance fluorescence | inhibition, % at 5.6 µM | actives 0.45% (n = 290,000);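 active = inhibition above the mean plus 3 SD of all compounds in the same screening run, cut at about 4.5% in these data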;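 note: 0% = IMP-1 with DMSO and 100% = DMSO wells lacking enzyme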
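system = purified recombinant IMP-1 beta-lactamase | amount = 0.2 nM IMP-1, as dispensed | medium = HEPES buffer pH 7.1 with ZnSO4 and Brij 35 | times = 25 °C, 15 min preincubation, 25 min reaction | detection = plate fluorescence quenching by hydrolysis product, ex 480/em 530 nm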
Runt-SMMHC FRET = inhibitors of human RUNX1 Runt domain binding to CBFb-SMMHC | actives 0.74% (n = 220,000) | AID 1434 | Cerulean-Runt/Venus-CBFb-SMMHC FRET ratio 530/480, 1 h | Q01196+Q13951 | inhibition, % at 20 µM;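 active = mean inhibition across duplicate retests at 20 µM reaching about 50%, limit read from the data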;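 note: 0% = DMSO wells and 100% = wells with excess untagged CBFb-SMMHC; inhibitors lower the FRET ratio by blocking Runt binding to CBFb-SMMHC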
YIC counter = counter-screen YIC FRET for RanGTP-importin-beta inhibitors | shares compounds with RanGTP-Impb inh | Purified YIC probe, intramolecular FRET ratio YFP/CFP | IC50, µM | actives 40% (n = 1,000) | AID 435026;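 active = fitted half-maximal inhibitory concentration no more than tenfold above the top dose tested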
Active calls of the source: *. Shown are actives, neighbours in structure and some others; about 2.6% of the full set was active somewhere.

Screening CCCCc1cc(=O)oc2c(CN3CCCC3)c(O)c(Cl)cc12 returned RanGTP-Impb inh 26*, VIM-2 inh -4, Runt-CBFb FRET 96*, IMP-1 inhibitor -1, Runt-SMMHC FRET 135* and YIC counter 28*.
For Cc1ccc(CN2CC(C(=O)Nc3cc(C)ccn3)CC2=O)cc1 (stereo not given) the results were RanGTP-Impb inh 1.
Screening O=C(NC1=NCCS1)c1cc(-c2cccnc2)nc2ccccc12 returned RanGTP-Impb inh 15*, VIM-2 inh -2, Runt-CBFb FRET -5, IMP-1 inhibitor -2, Runt-SMMHC FRET -1 and YIC counter >50.
COc1cc(-n2c(N)c(C(=O)NCc3ccco3)c3nc4ccccc4nc32)cc(OC)c1OC was read as RanGTP-Impb inh 12, VIM-2 inh 1, Runt-CBFb FRET 4, IMP-1 inhibitor -1 and Runt-SMMHC FRET -7.
Screening CCc1c(C)nc2cc(-c3cccc(Br)c3)[nH]n2c1=O returned RanGTP-Impb inh 4, VIM-2 inh 3 and IMP-1 inhibitor 0.
CC(O)CNc1nc2ccccc2n1CC(=O)NC12CC3CC(CC(C3)C1)C2 (stereo not given) was read as RanGTP-Impb inh 22*, VIM-2 inh -3, Runt-CBFb FRET -3, IMP-1 inhibitor -3, Runt-SMMHC FRET 1 and YIC counter >50.
For CCNc1nnc(CSc2nc3ccccc3s2)s1 the results were RanGTP-Impb inh 18*, VIM-2 inh 1, Runt-CBFb FRET 0, IMP-1 inhibitor -4, Runt-SMMHC FRET 3 and YIC counter >50.
c1ccc2sc(NC3=NCN(CCN4CCOCC4)CN3)nc2c1 was read as RanGTP-Impb inh 28*, VIM-2 inh -4, Runt-CBFb FRET -2, IMP-1 inhibitor -2, Runt-SMMHC FRET 1 and YIC counter >50.
For O=C(NCc1ccc2c(c1)OCO2)c1cc(-c2ccccc2)nn1CC1CC(c2cccnc2)=NO1 (stereo not given) the results were RanGTP-Impb inh -1.
`CC(=O)Nc1ccc(NC(=O)CN(C)S(=O)(=O)c2ccc3c(c2)CCC(=O)N3)cc1` gave RanGTP-Impb inh 0, VIM-2 inh -5 and IMP-1 inhibitor -1.
`O=C(CN1C(=O)NC2(CCOc3ccccc32)C1=O)c1ccc(Br)cc1` (stereo not given) gave RanGTP-Impb inh 5, VIM-2 inh -1 and IMP-1 inhibitor -2.
Screening O=C(c1cc2c(=O)n3ccccc3nc2s1)N1CCN(Cc2ccccc2)CC1 returned RanGTP-Impb inh 21*, VIM-2 inh 8.2*, IMP-1 inhibitor -2 and YIC counter >50.
COC(=O)c1ccccc1NC(=O)COC(=O)CO/N=C(\C)c1ccc2c(c1)OCO2 was read as RanGTP-Impb inh 1, VIM-2 inh -3 and IMP-1 inhibitor -1.
Screening Cc1ccc(NC(=O)C2CCN(S(=O)(=O)c3ccc4c(c3)NC(=O)C(C)S4)CC2)cc1Cl (stereo not given) returned RanGTP-Impb inh 3, VIM-2 inh 1 and IMP-1 inhibitor 0.
For CSCCC(NC(=O)c1ccccc1)C(=O)N1CCN(C(c2ccccc2)c2ccccc2)CC1 (stereo not given) the results were RanGTP-Impb inh 4, VIM-2 inh -2 and IMP-1 inhibitor 0.
Screening CC(=O)N/N=C/c1cc(C)n(-c2ccc(Br)cc2)c1C returned RanGTP-Impb inh -3, VIM-2 inh -4, Runt-CBFb FRET 0, IMP-1 inhibitor -3 and Runt-SMMHC FRET 4.
Screening COc1ccc2ccccc2c1C1CC(=O)N2CN(C3CCCCC3)CSC2=C1C#N (stereo not given) returned RanGTP-Impb inh 1, VIM-2 inh 4, Runt-CBFb FRET 7, IMP-1 inhibitor 3 and Runt-SMMHC FRET 10.
`CC(O)CNc1nc2ccccc2n1CC(=O)NCC(F)(F)F` (stereo not given) gave RanGTP-Impb inh 1, VIM-2 inh 0, Runt-CBFb FRET 0, IMP-1 inhibitor -2 and Runt-SMMHC FRET 0.
`COc1ccc(NC(=O)COC(C)=O)cc1Cl` gave RanGTP-Impb inh 21*, VIM-2 inh -3, Runt-CBFb FRET 1, IMP-1 inhibitor -2, Runt-SMMHC FRET -1 and YIC counter >50.
Cc1cccc(N2C(=O)/C(=C/c3cccnc3)SC2=S)c1 was read as RanGTP-Impb inh 19*, VIM-2 inh 0, Runt-CBFb FRET 2, IMP-1 inhibitor 0, Runt-SMMHC FRET 1 and YIC counter >50.
For C[C@@H]1CCCCO[C@H](CN(C)Cc2ccc3c(c2)OCO3)[C@@H](C)CN([C@H](C)CO)C(=O)c2cc(NC(=O)CCCN(C)C)ccc2O1 the results were YIC counter >46.
`Cn1nccc1C(=O)Nc1sc2c(c1C#N)CCCC2` gave RanGTP-Impb inh -3, VIM-2 inh 0 and IMP-1 inhibitor 0.
CCCc1cc2c(=O)c(-c3cscn3)c(C(=O)OCC)oc2cc1O was read as RanGTP-Impb inh inconclusive, VIM-2 inh -2, Runt-CBFb FRET 0, IMP-1 inhibitor -3 and Runt-SMMHC FRET -3.
`O=C1NC(c2cccc([N+](=O)[O-])c2)Oc2ccccc21` (stereo not given) gave RanGTP-Impb inh 22*, VIM-2 inh -3, Runt-CBFb FRET 2, IMP-1 inhibitor -3, Runt-SMMHC FRET 1 and YIC counter >50.
Screening COc1ccccc1CNC(=O)N1CCN(c2ccccc2)CC1 returned RanGTP-Impb inh 2, VIM-2 inh -1 and IMP-1 inhibitor -3.
For Cc1ccc(N2CCN(C(=O)c3cc(-c4ccc(F)cc4)[nH]c3C)CC2C)cc1 (stereo not given) the results were RanGTP-Impb inh -1, VIM-2 inh 0 and IMP-1 inhibitor -2.
Screening CC(C)(C)C(=O)Nc1nnc(CCc2ccccc2)s1 returned RanGTP-Impb inh 5, VIM-2 inh 2 and IMP-1 inhibitor -4.
For CC(C)CCNC(=O)C(c1ccco1)N(Cc1ccccc1)C(=O)c1snc(C(N)=O)c1N (stereo not given) the results were RanGTP-Impb inh 30*, VIM-2 inh -1, Runt-CBFb FRET -4, IMP-1 inhibitor -3, Runt-SMMHC FRET 6 and YIC counter >50.
Screening C/C(=N\OCC(=O)OCC(=O)NC(=O)c1ccccc1)c1ccc2c(c1)OCO2 returned RanGTP-Impb inh 17* and YIC counter >50.
For O=C(NCc1ccccc1C(F)(F)F)C1CCC(=O)N(CCCc2ccccc2)C1 (stereo not given) the results were RanGTP-Impb inh 1, VIM-2 inh 1 and IMP-1 inhibitor -1.
Screening Cc1nc(Nc2cnc(/C=C/c3cc(C(=O)Nc4cccc(C(F)(F)F)c4)ccc3C)cn2)cc(N2CCNCC2)n1 returned RanGTP-Impb inh 41*, VIM-2 inh -1, IMP-1 inhibitor 1 and YIC counter 18*.
For O=C(NNc1c2ccccc2nc2ccccc12)c1ccc(Cl)cc1 the results were RanGTP-Impb inh 20*, VIM-2 inh -6, IMP-1 inhibitor -4 and YIC counter >50.
